Compound activity as filed in PubChem.
RGS4 pot – RGS4 potentiation or activation. HEK293 M3R/inducible RGS4, carbachol calcium flux Fluo4; hits give low values. B-score at 10 µM. actives 0.92% (n = 310,000);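 active = B-score of the integrated calcium signal more than 4 SD below the library mean, with starting fluorescence not abnormally high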;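 also: negative B-score means reduced calcium response which marks RGS4 activation or potentiation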
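Test system: HEK293 cells with stable M3R and inducible RGS4; also added: carbachol at ECmax as muscarinic agonist stimulus; schedule: dye loading 30 min 37 °C, buffer rest 30 min RT; technique: kinetic calcium fluorescence imaging with Fluo4-AM dye, 2 µM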
MrgX1 agonist – activates human MrgX1 receptor signaling. Q96LB2. MrgX1-HEK293 cells, Fluo-4 calcium fluorescence, agonist mode; hits give high values. B-score at 10 µM. actives 0.44% (n = 310,000);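 active = calcium response B-score plate-corrected fluorescence ratio at least 3 library SD, with starting fluorescence B-score inside 5 SD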
Target sequence (Q96LB2 whole entry, looked up): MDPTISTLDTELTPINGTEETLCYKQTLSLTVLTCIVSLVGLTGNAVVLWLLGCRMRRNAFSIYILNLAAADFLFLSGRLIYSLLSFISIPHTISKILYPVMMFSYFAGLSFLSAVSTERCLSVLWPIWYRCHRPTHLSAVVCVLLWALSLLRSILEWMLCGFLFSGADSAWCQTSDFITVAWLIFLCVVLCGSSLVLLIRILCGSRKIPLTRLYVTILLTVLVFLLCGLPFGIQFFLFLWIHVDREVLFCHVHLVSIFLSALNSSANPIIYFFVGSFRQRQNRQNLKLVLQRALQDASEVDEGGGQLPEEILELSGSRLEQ
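Material: HEK293 cells stably expressing human MrgX1 receptor | Quantity: 15,000 cells per well | Times: Cells plated overnight, dye loaded 0.5 h 37 °C, 0.5 h room temperature | Measured by: Kinetic Fluo-4 NW fluorescence of intracellular calcium | Control set: Positive and negative controls per plate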
MrgX1 antag – human MrgX1 receptor antagonism, primary screen; MRGX1-HEK293 calcium flux, Fluo-4, BAM8-22 antagonism; hits give low values; Q96LB2; actives 1.3% (n = 310,000); B-score at 10 µM;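 active = calcium-response B-score plate-corrected more than 3 library SD below zero, starting fluorescence within 5 deviations, no agonist response on first addition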;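 also: peak minus trough fluorescence over baseline after final BAM8-22 challenge near maximal dose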
MrgX1 allo act – allosterically activates human MrgX1 receptor signaling; Q96LB2; MrgX1-HEK293, Fluo-4 calcium flux, FDSS; hits give high values; AID 588675; B-score at 10 µM; actives 0.63% (n = 310,000);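 active = plate-corrected calcium response at least 3 library SD above typical, normal starting fluorescence, not activating the receptor alone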;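 also: compound read alongside a low EC10 to EC30 dose of BAM8-22 agonist; peak minus trough fluorescence over baseline measured at the second addition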
RGS4 inh – inhibitors of human RGS4. P49798. HEK293 M3R/RGS4 inducible, Fluo-4 calcium flux; hits give high values; triggered by carbachol at its EC20. B-score at 10 µM. actives 0.45% (n = 310,000). AID 463165;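 active = B-score, a plate-corrected calcium signal, over three deviations above library mean, with baseline fluorescence within five deviations of library mean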;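 also: RGS4 expression induced by doxycycline in cells with stable M3 receptor; B-score is computed from the integrated fluorescence ratio over baseline after carbachol; higher B-score means a larger calcium signal and so more RGS4 inhibition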
Target sequence (P49798 whole entry, looked up): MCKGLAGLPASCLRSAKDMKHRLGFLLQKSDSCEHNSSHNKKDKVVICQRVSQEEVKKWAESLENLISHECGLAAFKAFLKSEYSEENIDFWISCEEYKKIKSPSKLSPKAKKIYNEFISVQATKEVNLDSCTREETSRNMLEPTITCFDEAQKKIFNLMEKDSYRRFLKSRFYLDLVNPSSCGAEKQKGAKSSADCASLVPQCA
RGS4 activ val – confirmation of RGS4 activators; shares compounds with RGS4 pot; HEK293 M3R/RGS4 inducible, carbachol calcium flux Fluo4; inhibition, % at 10 µM; actives 89% (n = 1,100);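 active = inhibition above 3 SD of the buffer control wells, cut at about 41% in these data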;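 also: signal is the integrated peak-minus-minimum Fluo4 fluorescence over baseline ratio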
M3R Ca counter – activity in cells without induced RGS4 expression; shares compounds with RGS4 pot; HEK293 M3R non-induced RGS4, Fluo4 calcium flux; after carbachol challenge at its EC90; inhibition, % at 10 µM; actives 82% (n = 1,100);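 active = inhibition exceeding 3 SD of buffer-only control wells, cut at about 26% in these data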;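 also: percent drop in integrated peak-minus-baseline over baseline Fluo4 ratio after carbachol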
Numbers without * were called inactive; i = inactive; x = no result given. Only some compounds are listed: those with a hit (about 3.5% of all), similar ones and a draw of the others.

SMILES	RGS4 pot	MrgX1 agonist	MrgX1 antag	MrgX1 allo act	RGS4 inh	RGS4 activ val	M3R Ca counter
COc1cccc(NC(=O)CN(C)C(=O)c2cc(-c3cccc(Br)c3)nc3ccccc23)c1	-9.5*	i	i	i	i	84*	28*
O=C(Nc1cccc(-c2nc3ccccc3s2)c1)c1cccs1	-8.1*	i	i	i	i	92*	67*
CN(CCCOc1ccccc1F)Cc1ccccc1	i	i	i	i	i	x	x
CCN=C1S/C(=C\c2ccc(-c3cccc(C(=O)O)c3)o2)C(=O)N1CC	i	i	i	i	i	x	x
CCCCn1c(-c2csc(C(C)C)c2)n[nH]c1=S	-9.7*	i	i	i	i	92*	60*
OCCC1CN(C/C(Cl)=C/c2ccccc2)CCN1C1CCCC1 (configuration not stated)	-10*	i	i	i	i	70*	84*
Cc1c(C(=O)OCc2nc3scc(-c4ccccc4)c3c(=O)[nH]2)cccc1[N+](=O)[O-]	i	i	i	i	i	x	x
CSc1ccc(CN2CCC(Oc3ccc(C(=O)N4CCCC4)cc3)CC2)cc1	-8.5*	i	i	i	i	87*	39*
O=C(c1ccc2oc(Cc3ccc(Cl)cc3)nc2c1)N1CC[C@H](O)C1	i	i	i	i	i	x	x
Cc1ccc(C)c(S(=O)(=O)N2CCCC2CNC(=O)C(=O)NCCc2ccccc2)c1 (configuration not stated)	-10*	i	i	i	i	80*	31*
COc1ccc(-c2csc(N3CCN(c4cc(C)nc5ccccc45)CC3)n2)cc1OC	-8.5*	i	i	i	i	92*	86*
CCS(=O)(=O)CCSc1nc2ccccc2s1	i	i	i	i	i	x	x
COc1cc(/C=C2/SC(=S)N(CC(=O)O)C2=O)ccc1OCC(=O)Nc1ccc(C)c(C)c1	i	i	i	i	i	x	x
CN(C)C(C)(C)/C=C/C(O)(c1ccccc1)c1ccccc1	-8.7*	i	i	i	i	88*	64*
O=C(OCCN1CCCCC1)C1(c2ccccc2)CCCC1	-10*	i	i	i	i	92*	92*
CC(Oc1ccc(Cl)cc1Cl)C(=O)Nc1ccc(N2CCN(C)CC2)cc1 (configuration not stated)	i	i	i	i	i	x	x
O=C(CN(Cc1ccccc1)C(=O)CNS(=O)(=O)c1ccc(F)cc1)NCc1ccco1	i	i	i	i	i	x	x
O=C(Nc1ccc(Cl)c(Cl)c1)Nc1cc(S(=O)(=O)N2CCOCC2)ccc1N1CCCC1	-9.2*	i	i	i	i	72*	27*
O=C(N/N=C/c1ccc(F)cc1)c1cc(-c2ccco2)nc2ccccc12	i	i	i	i	i	x	x
CC(=O)C1C(c2ccc(C)cc2)c2c(noc2C)CC1(C)O (configuration not stated)	i	i	i	i	i	x	x
CN1C2CCC1CC(OC(=O)C(CO)c1ccccc1)C2 (configuration not stated)	x	i	i	i	x	x	x
CCC1CCCCN1CCCNC(=O)Cn1ncn2nc(-c3ccc(OC)cc3)cc2c1=O (configuration not stated)	i	i	i	i	i	x	x
CCn1c(N)nc2ccccc21	i	i	i	i	i	x	x
Cc1ccc(-c2nnc(N3CCN(c4ccccn4)CC3)c3ccccc23)cc1	-7.7*	i	i	i	i	94*	91*
CCOC(CCNC(=O)c1cc(-c2cccs2)nc2ccccc12)OCC	i	i	i	i	i	x	x
SMILES	RGS4 pot	MrgX1 agonist	MrgX1 antag	MrgX1 allo act	RGS4 inh	RGS4 activ val	M3R Ca counter
O=C(COC(=O)C1C2CC3OC(=O)C1C3C2)Nc1ccccc1 (configuration not stated)	i	i	i	i	i	x	x
CC1CCN(C2CCN(S(=O)(=O)c3ccc(F)cc3)CC2)CC1	i	i	i	i	i	x	x
O=C(NC1(O)C(=O)c2ccccc2C1=O)c1ccc(C(F)(F)F)cc1	-7.6*	i	i	i	i	0	0
Cc1ccc(Cl)cc1N1CCN(C(=O)CCCn2c(=O)c3cccn3c3cccnc32)CC1	-7.9*	i	i	i	i	84*	50*
O=c1c2ccccc2nc2c3ccccc3c(NCc3cccnc3)nn12	i	i	i	i	i	x	x
Cc1ccc2oc(=O)c3cc(C(=O)NCCCN4CCCCCC4)sc3c2c1	i	i	i	i	i	x	x
CC(C)c1ccc(CN2CCC(Oc3ccc(C(=O)N4CCCC4)cc3)CC2)cc1	-9.1*	i	i	i	i	92*	63*
Cc1ccc(C(=O)Nc2nc3ccc(S(C)(=O)=O)cc3s2)o1	i	i	i	i	i	x	x
COc1ccnc2c1c(=O)n(Cc1ccc(Cl)cc1)c(=O)n2C	i	i	i	i	i	x	x
C=CCn1c(C)cc(-c2csc(NC(=O)CCc3nc4ccccc4c(=O)[nH]3)n2)c1C	-8.4*	i	i	i	i	68*	0
O=C1CC(c2ccco2)Cc2nc(N3CCN(Cc4ccc5c(c4)OCO5)CC3)ncc21 (configuration not stated)	-8.9*	i	i	i	i	88*	65*
COc1ccc(NC(=O)CCn2cccc2)c(OC)c1	i	i	i	i	i	x	x
Cc1csc(SCC(=O)NC(=O)NC2CCCC2)n1	i	i	i	i	i	x	x
CCOc1ccccc1NC(=O)C1C2CCC3C(CCC21)C3(Cl)Cl (configuration not stated)	-7.9*	i	i	i	i	0	0
CC1CCCCC1NC(=O)C1CCCN(S(=O)(=O)c2ccc(-n3cnnn3)cc2)C1 (configuration not stated)	i	i	i	i	i	x	x
